The values below come from publication PMC2910176 (Food and chemical toxicology : an international journal …, 2010).

The structures appear in SMILES notation. Bounds are passed on as bounds.

In one test the test system is Hs-68. Kind of test: MTT cell viability assay in normal skin fibroblasts Hs-68. The test is classed as cell-based, human. The settings on record: for inhibition of cell proliferation in human normal skin fibroblasts: 3.125–25 μg/ml; for Concentration producing 50% growth inhibition (IC50): Hs-68 normal skin fibroblasts, 48 hours, MTT. For orientation: Tetrazolium assays rely on reduction of a dye to a coloured formazan, in cell work by metabolically active cells.

The subject of test [1] is cancer cell lines HepG2, MCF-7 and MDA-MB-231. Kind of test: Anti-proliferative activity in cancer cell lines. Conditions: dose-dependent, three cancer cell lines. Type of test: cell-based, human.
Another test has as its system HepG2. Kind of test: MTT cell viability assay in HepG2. Type of test: cell-based, human. Conditions: for Concentration producing 50% growth inhibition (IC50): HepG2, 48 hours, MTT.
The subject of a further test is MCF-7. Kind of test: MTT cell viability assay in MCF-7. The settings on record: for Concentration producing 50% growth inhibition (IC50): MCF-7, 48 hours, MTT. Type of test: cell-based, human.
The subject of a further test is MDA-MB-231. Kind of test: MTT cell viability assay in MDA-MB-231. Type of test: cell-based, human. Conditions: for Concentration producing 50% growth inhibition (IC50): MDA-MB-231, 48 hours, MTT.
The subject of test [2] is human peripheral blood mononuclear cells (PBMC). Put plainly: PBMC proliferation. Type of test: cell-based. The settings on record: 72 hours, with polymyxin B; α-turmerone 10 or 15 μg/ml, ar-turmerone 5-15 μg/ml. An outline of the steps:
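PHA-activated PBMC (PHA 10 μg/ml final; polymyxin B 10 μg/ml present to bind LPS) were incubated 72 h with test compound at 5, 10 or 15 μg/ml, with matched vehicle. [methyl-3H]-thymidine (0.5 μCi/well) was added for the final 6 h. Cells were harvested onto glass-fibre filters for scintillation counting. Results are % cpm relative to untreated control, mean of 8 donors.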

Test [3] shares this test system. Kind of test: Cytokine production by PBMC. The test is classed as cell-based. The settings on record: for TNF-α production in PHA-activated PBMC / IFN-γ production in PHA-activated PBMC / IL-2 production in PHA-activated PBMC: 24 hours; for TNF-α production in PHA-activated PBMC: 10 and 15 μg/ml; for IFN-γ production in PHA-activated PBMC / IL-2 production in PHA-activated PBMC: data not shown. An outline of the steps:
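PBMC came from buffy coat by Ficoll density separation, with ≥95% trypan-blue viability, at 4 × 10^5/well. Resting or PHA-activated (10 μg/ml final) cells received test compound at 5, 10 or 15 μg/ml, with matched vehicle, for 24 h. Supernatants were recovered by centrifugation (300×g), stored at −80°C and assayed for IL-2, IFN-γ and TNF-α by ELISA. There were 8 donors, four wells each, reported as mean + SD; the statistic was an unpaired t-test versus control.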

Test [4] has the same test system. Conditions: ref Yadav et al., 2005; cited from earlier work.
The test system is the same in test [5]. The settings on record: ref Yadav et al., 2005; cited from earlier work. The source holds these as a separate data set.
The subject of test [6] is MDA-MB-231 cells. Put plainly: Cell cycle analysis. The settings on record: MDA-MB-231, after treatment. Type of test: cell-based, human. A digest of the protocol:
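MDA-MB-231 cells (3 × 10^5/well, 6-well) were plated overnight and then treated with test compound (30–45 μg/ml). They were fixed in 70% v/v ethanol at 4°C overnight and stained with PI (20 μg/ml) plus RNase A (10 μg/ml) for 30 min at 37°C in the dark. Flow cytometry collected 10,000 cells per sample, and cell cycle and apoptotic peaks were modelled; n=3.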

The test system of test [7] is MDA-MB-231 cells. Put plainly: DNA fragmentation assay. Type of test: cell-based, human. Conditions: MDA-MB-231, 24 and 48 hours. A digest of the protocol:
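MDA-MB-231 cells (1 × 10^6) were attached for 24 h in 100 mm dishes, then given test compound (40–80 μg/ml) or 0.4% v/v ethanol for 24 or 48 h. Lysis was 15 min at 37°C in 200 mM Tris-HCl, 100 mM EDTA, 1% SDS, pH 8.3. RNase A, then proteinase K, each ran 90 min at 56°C, followed by ethanol/sodium acetate precipitation. DNA ran on 1.5% agarose with ethidium bromide beside a 100 bp marker; n=3.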

The test system of test [8] is MDA-MB-231 cells. Kind of test: Annexin V-FITC/PI staining assay. Type of test: cell-based, human. The settings on record: MDA-MB-231, 24 hours. An outline of the steps:
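MDA-MB-231 cells (3 × 10^5/well) were exposed to test compound at various concentrations for 24 h. They were washed twice in 1X binding buffer, then labelled with annexin-V FITC plus PI for 15 min at room temperature in the dark, and analysed by flow cytometry. Annexin-V+ PI− (lower right quadrant) was taken as early apoptosis. Three independent experiments were run.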

The test system of test [9] is MDA-MB-231 cells. Put plainly: Western blot analysis of apoptosis and proliferation proteins. Type of test: cell-based, human. Conditions: MDA-MB-231, 40 or 60 μg/ml. An outline of the steps:
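MDA-MB-231 cells (1 × 10^6) were treated with test compound (40 or 60 μg/ml) or 0.4% v/v ethanol for 24 or 48 h. Lysis used 2% SDS, 10% glycerol, […] Tris-HCl, pH 6.8, on ice, then 95°C for 10 min. Lysates ran on 12% SDS-PAGE onto PVDF and were blocked in 5% milk/TBST. Primaries (overnight) were Bcl-2 and procaspases-3/-8 at 1:100 and cyclin D at 1:200; the β-actin loading control was 1:2000. HRP secondary was used with ECL; three independent experiments.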
For orientation: A western blot detects proteins with antibodies after separation by electrophoresis.

For `O=C(/C=C/c1ccc(O)cc1)CC(=O)/C=C/c1ccc(O)cc1` [Bisdemethoxycurcumin, bisdemethoxycurcumin], the “inhibition of cell proliferation in human normal skin fibroblasts” value (“inhibition … in human normal skin fibroblasts” below) in the test with Hs-68 is “did not induce any significant inhibition”. Moreover, in [1], the “proliferation of cancer cells” value is recorded as “significantly inhibited”.

In the case of `CC(C)=CC(=O)C[C@H](C)c1ccc(C)cc1` [ar-turmerone], the “Concentration producing 50% growth inhibition (IC50)” value in the test with HepG2 was over 100 µg/mL. The “Concentration producing 50% growth inhibition (IC50)” value in the test with MCF-7 is over 100 µg/mL. The “Concentration producing 50% growth inhibition (IC50)” value in the test on MDA-MB-231 is over 100 µg/mL. Also, in the test with Hs-68, the “inhibition … in human normal skin fibroblasts” value is “did not induce any significant inhibition” and the “Concentration producing 50% growth inhibition (IC50)” value is over 100 µg/mL. The “proliferation of PHA-activated PBMC” value in [2] is reported as “significantly stimulate”. In test [3] (24 hours, 5, 10 or 15 μg/ml), the “IFN-γ production in resting PBMC” value is “significantly increased”, the “IL-2 production in resting PBMC” value is “significantly increased” and the “TNF-α production in resting PBMC” value is “significantly increased”. Besides, in test [3], the “TNF-α production in PHA-activated PBMC” value was “significantly increased”, the “IFN-γ production in PHA-activated PBMC” value is on record as “neither α-turmerone (AL) nor ar-turmerone (AR) further altered” and the “IL-2 production in PHA-activated PBMC” value was “neither α-turmerone (AL) nor ar-turmerone (AR) further altered”.

For the compound `COc1cc(/C=C/C(=O)CC(=O)/C=C/c2ccc(O)c(OC)c2)ccc1O` [Curcumin, curcumin], the “proliferation of cancer cells” value in [1] was “significantly inhibited”. The “PHA-induced proliferation in PBMC” value in test [4] was “inhibited”. In [5], the “IL-2 production in PBMC (PHA-induced)” value is recorded as “inhibited”.

For the compound `CC(C)=CC(=O)CC(C)C1C=CC(C)=CC1` (stereo not drawn) [α-turmerone], the “inhibition of cell proliferation compared to the control” value (“inhibition … compared to the control” below) with HepG2 (HepG2, 50 μg/ml, 48 hours) is about 70%. In addition, in the test with HepG2, the “Concentration producing 50% growth inhibition (IC50)” value was 32.9 µg/mL. In addition, in the test with MCF-7 (MCF-7, 50 μg/ml, 48 hours), the “inhibition … compared to the control” value was about 70%. The “Concentration producing 50% growth inhibition (IC50)” value in the test on MCF-7 amounted to 41.8 µg/mL. For the same compound, the “inhibition … compared to the control” value in the test with MDA-MB-231 (MDA-MB-231, 50 μg/ml, 48 hours) is recorded as about 70%. Moreover, the “Concentration producing 50% growth inhibition (IC50)” value in the test with MDA-MB-231 was found to be 30.2 µg/mL. Besides, in the test with Hs-68, the “inhibition … in human normal skin fibroblasts” value is reported as “did not induce any significant inhibition” and the “Concentration producing 50% growth inhibition (IC50)” value is over 100 µg/mL. The “proliferation of cancer cells” value in test [1] is “significantly inhibited”. Moreover, the cell cycle arrest result with MDA-MB-231 cells [6] is given as “no arrest at any phase of the cell cycle”. Besides, the DNA fragmentation result in the test with MDA-MB-231 cells [7] is given as “detected”. The “proportion of early apoptosis cells (Annexin V-FITC positive and PI negative)” value in the test on MDA-MB-231 cells [8] is “increased with the concentrations”. In the test on MDA-MB-231 cells [9], the Bcl-2 expression result was “slightly down-regulated”, the “cleaved PARP” value was “observed”, the “expression level of pro-caspase-3” value is “significantly decreased” and the “expression level of pro-caspase-8” value is given as “significantly decreased”. Further, in the test on MDA-MB-231 cells [9], the “expression of cyclin D1” value is reported as “significantly decreased”; the “proteolytic cleavage of pro-caspase-9 (fragments p35 and p37)” value was “observed”. Besides, the “proliferation of PHA-activated PBMC” value in [2] is listed as “significantly stimulate”. Further, in test [3], the “TNF-α production in PHA-activated PBMC” value is “significantly increased”, the “IFN-γ production in PHA-activated PBMC” value is on record as “neither α-turmerone (AL) nor ar-turmerone (AR) further altered” and the “IL-2 production in PHA-activated PBMC” value is reported as “neither α-turmerone (AL) nor ar-turmerone (AR) further altered”.

As for `COc1cc(/C=C/C(O)=C/C(=O)/C=C/c2ccc(O)cc2)ccc1O` [Demethoxycurcumin, demethoxycurcumin], the “inhibition … in human normal skin fibroblasts” value in the test on Hs-68 is “did not induce any significant inhibition”. In addition, the “proliferation of cancer cells” value in [1] is “significantly inhibited”.
